Experimental data of several laboratories.

test system | setting | quantity | result | Compound
PAMPA | 40 µM, 5 h, pH 7.4 | Papp | 1.2 to 4 ×10⁻⁶ cm/s | CCCCCCCc1[nH]c2ccccc2c(=O)c1O
female minipig, plasma | oral, 2 mg/kg | Cmax | 900 nM | Cc1c(C(=O)O)ccc2c3n(nc12)[C@@H]1[C@H](C3)N(CC2CC2)[C@@]2(C(=O)Nc3cc(Cl)ccc32)[C@H]1c1cccc(Cl)c1F
PAMPA | 100 µM, 17 h, pH 6.4 | Papp | 1.9 ×10⁻⁶ cm/s | CC(C)C[C@@H]1NC(=O)[C@H](C)NC(=O)[C@H](Cc2ccccc2)NCC2=CC=C(CN(C)C1=O)O2
female Sprague-Dawley rat, plasma | intravenous, 5 mg/kg, fed | AUC(0-inf) | 11600 ng·h/mL | O=C1CC[C@H](N2Cc3cc(N4CCN(CC5CCN(c6ccc([C@@H]7c8ccc(O)cc8CC[C@@H]7c7ccccc7)cc6)CC5)CC4)ccc3C2=O)C(=O)N1
PAMPA-BBB | pH 7.4 | Papp | 3.98 ×10⁻⁶ cm/s | O=[N+]([O-])c1ccc2c(c1)S(=O)(=O)C=C2
male Wistar rat, plasma | oral, 10 mg/kg | AUC(0-inf) | 349 ng·h/mL | N#C[C@@]12C[C@@H]1[C@@H](n1cnc3c(N[C@@H](C4CCC4)C4CC4)nc(I)nc31)[C@H](O)[C@@H]2O
PAMPA | 100 µM, 17 h, pH 6.4 | Papp | 1.3 ×10⁻⁶ cm/s | CC(C)C[C@@H]1NC(=O)CN(C)C(=O)[C@H](Cc2ccccc2)NCC2=CC=C(CNC1=O)O2
PAMPA | 40 µM, 5 h, pH 7.4 | Papp | 14.3 ×10⁻⁶ cm/s | CC(C)NCC(O)COc1cccc2ccccc12 (stereo not drawn)
PAMPA-BBB | pH 7.4 | Papp | 11.6 ×10⁻⁶ cm/s | CC(C)Cc1ccc(C(C)C(=O)O)cc1 (stereo not drawn)
